Experimental data from different studies.
Lines come from different studies, so protocols differ. Values after ≈ are worked out from the molar mass of the structure shown.

c1ccc2c(N3CCCCC3)nc(-n3cccn3)nc2c1
IC50 (Trypanosoma cruzi; parasite growth, imaging; U2OS; intracellular, amastigote): 8.96 µM

CCOC(=O)c1c(NC(=O)c2c(F)c(F)c(F)c(F)c2F)sc2c1CCN(C(=O)OC(C)(C)C)C2
MIC (Mycobacterium tuberculosis; microbial growth, resazurin; H37RV; 7 days): > 100 µM

[H]/N=C(/N)N[C@H]1[C@H](O)[C@@H](O)[C@H](O[C@@H]2O[C@@H](C)[C@](O)(C=O)[C@H]2O[C@@H]2O[C@@H](CO)[C@H](O)[C@@H](O)[C@@H]2NC)[C@@H](N/C(N)=N\[H])[C@@H]1O
inhibition zone (Mycobacterium tuberculosis; microbial growth, disc diffusion; ATCC25177; 10 µg/disc, 12 days): 40 mm

O=C(N[C@@H](Cc1ccccc1)C(=O)c1cc(-c2ccccc2)no1)[C@H](Cc1ccccc1)NC(=O)N1CCOCC1 (mixture of isomers)
IC50 (Trypanosoma cruzi; parasite growth; TULAHUEN; intracellular, amastigote): 28 µM

CC1=NN(CNC(=O)c2ccccn2)C(=O)C1=NNn1c(-c2ccccc2)nc2ccccc2c1=O
MIC (Monascus purpureus; microbial growth, broth dilution): 104 µM (≈ 50 µg/mL)

COc1ccccc1CNC(=O)c1c(N)sc2c1CCCC2
MIC (Mycobacterium tuberculosis; microbial growth, resazurin; H37RV): 316 µM (≈ 100 µg/mL)

N#Cc1cccc(-c2nc(N3CCC(c4ccccn4)C3)c3ccccc3n2)c1 (stereo not drawn)
IC50 (Trypanosoma cruzi; parasite growth, imaging; U2OS; intracellular, amastigote): 6.92 µM

CCN1CCc2c(sc(N)c2C(=O)NCc2ccccc2OC)C1
MIC (Mycobacterium tuberculosis; microbial growth, resazurin; H37RV): > 200 µM

CC1=NN(CNc2c(O)c(S(=O)(=O)O)cc3ccccc23)C(=O)C1=NNn1c(-c2ccccc2)nc2ccccc2c1=O
MIC (Monascus purpureus; microbial growth, broth dilution): 41.8 µM (≈ 25 µg/mL)

c1ccc(-c2nc(N3CCC(c4ccccn4)C3)c3ccccc3n2)cc1 (stereo not drawn)
IC50 (Trypanosoma cruzi; parasite growth, imaging; U2OS; intracellular, amastigote): 4.82 µM

O=C1NN=C(N=Cc2ccc(O)cc2O)C1=NNn1c(-c2ccccc2)nc2ccccc2c1=O
MIC (Monascus purpureus; microbial growth, broth dilution): 53.5 µM (≈ 25 µg/mL)

Cc1cc2nc(C(=O)N3CCNCC3)cc(-c3ccccc3Cl)c2c(C)c1-c1ccncc1
MIC90 (Mycobacterium tuberculosis; microbial growth; H37RV): 10 µM (≈ 4.57 µg/mL)

COc1ccccc1CNC(=O)c1cc(-c2ccccc2)sc1N
MIC (Mycobacterium tuberculosis; microbial growth, resazurin; H37RV): > 200 µM

Cc1ccc2nc(-c3ccc(F)c(F)c3)c(CN3CCN(C4CCCCC4)CC3)n2c1
EC90 (Trypanosoma cruzi; parasite growth; TULAHUEN; 6 days, intracellular, amastigote): > 5 µM

O=[N+]([O-])c1ccc(-c2nc3cccc(O)c3[nH]2)o1
MBC (Staphylococcus haemolyticus; microbial killing): 0.5 µg/mL (≈ 2.04 µM)

Cn1cc(-c2nc(N3CCC(c4ccccn4)C3)c3ccccc3n2)cn1 (stereo not drawn)
IC50 (Trypanosoma cruzi; parasite growth, imaging; U2OS; intracellular, amastigote): 2.57 µM

CCOC(=O)c1cc(-c2ccccc2)sc1NC(=O)c1cc(C(F)(F)F)cc(C(F)(F)F)c1
MIC (Mycobacterium tuberculosis; microbial growth, resazurin; H37RV): > 200 µM

CC1=NN(CNc2ccc(C(=O)O)cc2)C(=O)C1=NNn1c(-c2ccccc2)nc2ccccc2c1=O
MIC (Monascus purpureus; microbial growth, broth dilution): 101 µM (≈ 50 µg/mL)

c1ccc2c(N3CCCCC3)nc(-c3ccncn3)nc2c1
IC50 (Trypanosoma cruzi; parasite growth, imaging; U2OS; intracellular, amastigote): 32.4 µM

CCCCNC(=O)c1c(N)sc2c1CCCC2
MIC (Mycobacterium tuberculosis; microbial growth, resazurin; H37RV): > 300 µM

c1ccc(-c2nc(N3CCCC3)c3ccccc3n2)nc1
IC50 (Trypanosoma cruzi; parasite growth, imaging; U2OS; intracellular, amastigote): 3.1 µM

Nc1nc(O)c2ncn(COC(CO)CO)c2n1
IC50 (Human betaherpesvirus 5; cytopathic effect; AD169): 0.9 µM

CCCCNC(=O)c1c(N)sc2c1CCN(CC)C2
IC50 (Mycobacterium tuberculosis; microbial growth, resazurin; H37RV): > 300 µM

COc1ccc(Nc2nc(-c3cccs3)nc3ccccc23)cc1
IC50 (Trypanosoma cruzi; parasite growth, imaging; U2OS; intracellular, amastigote): 5.87 µM
